The target in one data set is T1, D(4) dopamine receptor (Homo sapiens, UniProt P21917).
T1 sequence (P21917 whole entry): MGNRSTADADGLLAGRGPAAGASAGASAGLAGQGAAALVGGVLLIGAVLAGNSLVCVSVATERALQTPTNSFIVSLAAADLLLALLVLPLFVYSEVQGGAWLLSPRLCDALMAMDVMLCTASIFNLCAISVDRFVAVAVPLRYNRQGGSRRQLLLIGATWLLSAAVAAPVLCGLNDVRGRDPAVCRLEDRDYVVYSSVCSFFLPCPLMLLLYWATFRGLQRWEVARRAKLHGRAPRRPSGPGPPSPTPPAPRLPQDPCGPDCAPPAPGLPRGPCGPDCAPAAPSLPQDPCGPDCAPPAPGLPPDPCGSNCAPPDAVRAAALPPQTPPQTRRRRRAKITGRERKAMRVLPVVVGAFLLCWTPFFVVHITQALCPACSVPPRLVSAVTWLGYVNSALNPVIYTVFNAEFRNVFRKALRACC
The data set can be described thus: Displacement of [3H]N-methylspiperone from human D4R expressed in HEK293 cell membranes incubated for 1 hr by radioligand binding assay. Put shortly:
(§1)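 Membranes from HEK293 cells stably expressing human D2R (20 µg protein) or D4R (30 µg protein). Buffer: EBSS with 0.2 mM sodium metabisulfite and 0.4 nM [3H]N-methylspiperone. Test compound at 11 half-log dilutions (100 µM–100 pM or 10 µM–10 pM) in 30% DMSO vehicle. Incubated 1 h at room temperature; nonspecific binding with 10 µM butaclamol.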

The target in data set [1] is T2, D(2) dopamine receptor (Homo sapiens, UniProt P14416). The data set can be described thus: Displacement of [3H]N-methylspiperone from human D2R expressed in HEK293 cell membranes incubated for 1 hr by radioligand binding assay. Put shortly: as §1
For a further data set, the target named is D(3) dopamine receptor (Homo sapiens, UniProt P35462). The data set can be described thus: Displacement of [3H]N-methylspiperone from human D3R expressed in HEK293 cell membranes incubated for 1 hr by radioligand binding assay.
Data set [2] addresses Sigma non-opioid intracellular receptor 1 (Cavia porcellus, UniProt Q60492). Put plainly: Displacement of [3H](+)-pentazocine from sigma1 receptor in whole-guinea pig brain minus cerebellum homogenates incubated for 120 mins by radioligand binding assay. Put shortly: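 Guinea pig whole-brain (minus cerebellum) membranes, 8.0 mg OWW per tube, in 50 mM Tris-HCl pH 8.0 with 3 nM [3H](+)-pentazocine. Incubated 120 min at room temperature. Nonspecific binding defined by haloperidol. Stopped by GF/B filtration and scintillation counting. IC50 from nonlinear regression, converted to Ki. At least three independent experiments, each in triplicate.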

Data set [3] can be described thus: Induction of locomotor activity in C57BL/6J mouse assessed as increase in traveled distance every 10 mins at 10 mg/kg, ip. Particulars: in vivo. The class given is organism-based.
Data set [4] concerns the target T2, D(2) dopamine receptor. Put plainly: Antagonist activity at DRD2 (unknown origin) expressed in HEK293T cells transfected with Galphai1-RLuc8 and gamma2-GFP10 assessed as inhibition of quinpirole-induced Gi1 activation pre-incubated with quinpirole for 10 mins before compound incubation for 10 mins by BRET assay. The class given is cell-based, HEK-293T. In short, it runs like this:
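HEK-293T cells co-transfected with Flag-tagged D2 receptor, RLuc8-fused Gαi1, GFP10-fused Gγ and untagged Gβ, using constant total plasmid DNA at various partner ratios. Cells preincubated 10 min with 1 µM quinpirole, then 10 min with test compound. Read-out: BRET as fluorescence at 535 nm after 5 µM coelenterazine 400a.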

Data set [5] is described as follows: Induction of locomotor activity in C57BL/6J mouse assessed as increase in traveled distance every 10 mins at 10 to 30 mg/kg, ip. The class given is organism-based. Conditions: in vivo.
Data set [6] in a line: Stability in mouse liver microsomes assessed as half life at 10 uM in presence of NADPH regenerating system by LC/MS/MS method. The class given is ADME. Conditions: for half-life at 10 µM: liver microsomes. Put shortly: (§2)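 Mouse liver microsomes (0.5 mg/mL) in 100 mM potassium phosphate pH 7.4 with NADPH regenerating system. Compound at 10 µM final; testosterone as positive control. Parent compound loss followed over time by LC/MS/MS on a C18 column with formic acid/acetonitrile gradient.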

The nature of data set [7]: Stability in mouse liver microsomes assessed as compound remaining at 10 uM in presence of NADPH regenerating system measured at 60 mins by LC/MS/MS method. The class given is ADME. Particulars: read-out: Stability. Put shortly: as §2
Data set [8] can be described thus: Displacement of [3H]WIN35,428 from human DAT Y156F mutant expressed in COS7 cell membranes incubated for >90 mins by radioligand binding assay. Conditions: cos-7.
For data set [9], the target named is T3, Sodium-dependent dopamine transporter (Homo sapiens, UniProt Q01959). Put plainly: Displacement of [3H]WIN35,428 from wild type human DAT expressed in COS7 cell membranes incubated for >90 mins by radioligand binding assay. Further details: species or system COS-7.
A short description of data set [10]: Stability in mouse liver microsomes assessed as compound remaining at 10 uM in absence of NADPH regenerating system measured after 60 mins by LC/MS/MS method. The class given is ADME, microsome. Particulars: read-out: Stability.
Data set [11] deals with T3, Sodium-dependent dopamine transporter. The data set can be described thus: Inhibition of DAT (unknown origin) expressed in COS7 cells assessed as reduction in [3H]DA uptake incubated for 5 mins by beta-scintillation counting method. The class given is cell-based, COS-7.
A short description of data set [12]: Displacement of [3H]nisoxetine from NET in Sprague-Dawley rat frontal cortex membranes incubated for 180 mins by radioligand binding assay. Further details: species or system Membrane.
The target of data set [13] is Sodium-dependent dopamine transporter (Rattus norvegicus, UniProt P23977). The data set can be described thus: Displacement of [3H]WIN35,428 from DAT in Sprague-Dawley rat brain membranes incubated for 120 mins by radioligand binding assay. In kind it is cell membranes, Membrane.
Data set [14] in a line: Induction of locomotor activity in C57BL/6J mouse assessed as increase in traveled distance every 10 mins at 3 and 10 mg/kg, ip. The class given is organism-based. Particulars: in vivo.
Data set [15] can be described thus: Stability in mouse liver microsomes assessed as compound remaining at 10 uM in presence of NADPH regenerating system measured up to 70 mins by LC/MS/MS method. The class given is ADME. Conditions: read-out: Stability.

T3 sequence (Q01959 whole entry): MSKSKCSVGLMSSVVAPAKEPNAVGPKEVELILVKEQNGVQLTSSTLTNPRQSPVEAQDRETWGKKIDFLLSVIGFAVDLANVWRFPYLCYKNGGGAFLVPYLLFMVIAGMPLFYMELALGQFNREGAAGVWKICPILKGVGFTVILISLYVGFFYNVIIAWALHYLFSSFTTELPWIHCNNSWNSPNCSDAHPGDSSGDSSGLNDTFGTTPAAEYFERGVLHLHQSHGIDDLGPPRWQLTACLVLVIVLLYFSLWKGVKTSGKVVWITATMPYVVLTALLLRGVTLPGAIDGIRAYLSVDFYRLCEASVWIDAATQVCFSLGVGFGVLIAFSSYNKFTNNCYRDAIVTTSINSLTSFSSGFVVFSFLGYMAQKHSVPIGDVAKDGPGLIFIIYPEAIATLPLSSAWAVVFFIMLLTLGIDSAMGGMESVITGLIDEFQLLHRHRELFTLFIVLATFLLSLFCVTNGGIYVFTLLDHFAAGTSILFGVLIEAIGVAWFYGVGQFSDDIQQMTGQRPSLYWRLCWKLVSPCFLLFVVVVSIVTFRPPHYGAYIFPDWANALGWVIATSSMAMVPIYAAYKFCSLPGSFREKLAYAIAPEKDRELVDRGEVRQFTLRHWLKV
Sigma non-opioid intracellular receptor 1, sequence (Q60492 whole entry): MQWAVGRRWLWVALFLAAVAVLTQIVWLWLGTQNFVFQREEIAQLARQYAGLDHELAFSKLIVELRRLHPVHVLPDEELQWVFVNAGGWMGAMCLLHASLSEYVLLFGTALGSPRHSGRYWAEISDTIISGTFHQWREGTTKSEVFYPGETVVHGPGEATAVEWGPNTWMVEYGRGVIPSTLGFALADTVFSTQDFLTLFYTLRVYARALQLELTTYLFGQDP
T2 sequence (P14416 whole entry): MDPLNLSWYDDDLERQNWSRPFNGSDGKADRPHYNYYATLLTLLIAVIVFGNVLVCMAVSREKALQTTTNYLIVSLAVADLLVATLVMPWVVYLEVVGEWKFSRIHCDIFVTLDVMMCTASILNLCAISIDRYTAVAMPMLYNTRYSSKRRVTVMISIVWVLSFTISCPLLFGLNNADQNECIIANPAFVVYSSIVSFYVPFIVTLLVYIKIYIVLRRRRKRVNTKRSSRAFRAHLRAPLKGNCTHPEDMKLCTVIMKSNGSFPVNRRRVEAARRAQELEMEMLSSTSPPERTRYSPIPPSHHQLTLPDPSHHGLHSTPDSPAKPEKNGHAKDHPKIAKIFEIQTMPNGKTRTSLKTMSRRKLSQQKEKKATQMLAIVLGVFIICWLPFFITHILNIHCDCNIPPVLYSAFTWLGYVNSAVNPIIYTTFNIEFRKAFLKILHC
D(3) dopamine receptor, sequence (P35462 whole entry): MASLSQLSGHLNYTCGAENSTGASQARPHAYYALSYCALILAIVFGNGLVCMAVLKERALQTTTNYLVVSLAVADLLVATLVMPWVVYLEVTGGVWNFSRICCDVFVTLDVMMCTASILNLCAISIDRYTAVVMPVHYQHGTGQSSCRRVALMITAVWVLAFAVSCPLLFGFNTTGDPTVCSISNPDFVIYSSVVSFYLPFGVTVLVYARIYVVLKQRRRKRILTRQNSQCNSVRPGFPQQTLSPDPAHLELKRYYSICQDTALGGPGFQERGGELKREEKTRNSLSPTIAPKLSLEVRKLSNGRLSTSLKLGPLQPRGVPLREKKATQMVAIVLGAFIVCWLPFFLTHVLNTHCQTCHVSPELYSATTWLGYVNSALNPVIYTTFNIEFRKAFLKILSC
Sodium-dependent dopamine transporter (Rattus norvegicus, UniProt P23977), sequence (P23977 whole entry): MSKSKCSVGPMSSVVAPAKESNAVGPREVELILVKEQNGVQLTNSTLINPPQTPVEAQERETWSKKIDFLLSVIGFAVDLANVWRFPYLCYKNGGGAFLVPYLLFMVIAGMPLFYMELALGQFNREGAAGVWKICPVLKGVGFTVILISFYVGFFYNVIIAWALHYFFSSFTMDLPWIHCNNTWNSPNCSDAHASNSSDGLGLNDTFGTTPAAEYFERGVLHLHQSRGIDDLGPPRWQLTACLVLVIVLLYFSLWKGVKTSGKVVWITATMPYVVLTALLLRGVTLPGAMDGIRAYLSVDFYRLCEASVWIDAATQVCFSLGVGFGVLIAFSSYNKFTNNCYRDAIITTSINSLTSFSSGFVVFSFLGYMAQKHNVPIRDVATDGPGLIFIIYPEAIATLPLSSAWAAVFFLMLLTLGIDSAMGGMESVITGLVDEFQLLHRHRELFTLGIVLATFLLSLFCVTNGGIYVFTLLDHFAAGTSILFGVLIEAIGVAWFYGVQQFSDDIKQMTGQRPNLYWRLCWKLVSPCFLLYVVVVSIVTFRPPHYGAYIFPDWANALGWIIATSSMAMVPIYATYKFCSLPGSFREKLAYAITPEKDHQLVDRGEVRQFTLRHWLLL

In the case of `CCc1cc(Cl)c(OC)c(C(=O)NC[C@@H]2CCCN2CC)c1O` [ETICLOPRIDE], the Ki at D(4) dopamine receptor came out at 70.4 nM; at D(2) dopamine receptor [1], 0.26 nM.
As to `Fc1ccc(C(SCCNCCCc2ccccc2)c2ccc(F)cc2)cc1`, the Ki at D(3) dopamine receptor was 65.9 nM; at D(4) dopamine receptor it was 28.1 nM; in [2] it was 159 nM; at D(2) dopamine receptor [1], 228 nM. The Activity entry in [3] is reported as “Non-Toxic”.
For `[O-][S+](CCN1CCN(CC(O)Cc2ccccc2)CC1)C(c1ccc(F)cc1)c1ccc(F)cc1` (stereo unspecified), at D(2) dopamine receptor [4], the IC50 was > 10000 nM. Also, the Ki at D(3) dopamine receptor came out at 652 nM; on D(4) dopamine receptor, 1750 nM; in [8], 97 nM; in data set [9] it was 6.5 nM; at D(2) dopamine receptor [1] it was 78.6 nM; in data set [11], 12 nM. In addition, the Activity result in data set [5] is listed as “Dose-dependent effect”; in data set [3] it was “Non-Toxic”. In addition, the t1/2 in data set [6] (microsomes, 10 µM) was found to be 0.217 h. Moreover, the remaining at 1 h, 10 µM in [7] is 4%; in [10] it was > 95%.
Take `NC(=O)C[S@@+]([O-])C(c1ccccc1)c1ccccc1` [ARMODAFINIL]: the inhibitory constant (Ki) at D(3) dopamine receptor was 39000 nM; at D(4) dopamine receptor it was > 100000 nM; in data set [2] it was > 100000 nM; on D(2) dopamine receptor [1], > 100000 nM. The Activity entry is given as “Dose-dependent effect” in [5] and “Toxic” in data set [3].
Turning to `CCCCN1C2CCC1CC(OC(c1ccc(F)cc1)c1ccc(F)cc1)C2` (stereo unspecified), the Ki at D(3) dopamine receptor came to 34.4 nM; on D(4) dopamine receptor, 583 nM; in data set [2], 2.4 nM; in [12], 1670 nM; in data set [13], 10.5 nM; at D(2) dopamine receptor [1], 68.1 nM.
As to `COC(=O)[C@H]1[C@@H](OC(=O)c2ccccc2)C[C@@H]2CC[C@H]1N2C` [COCAINE], the Activity result in data set [14] was “Dose-dependent effect”.
As to `CC(O)CN1CCN(CC[S+]([O-])C(c2ccc(F)cc2)c2ccc(F)cc2)CC1` (stereo unspecified), on D(2) dopamine receptor [4], the IC50 is > 10000 nM. In addition, the inhibition constant (Ki) on D(3) dopamine receptor came out at 480 nM; on D(4) dopamine receptor, 3820 nM; in [8], 9170 nM; in data set [9], 1200 nM; on D(2) dopamine receptor [1], 298 nM. For the same molecule, the half-life at 10 µM in data set [6] is 1 h. Also, the remaining at 70 min, 10 µM in [15] was determined as 50%. Further, the remaining at 1 h, 10 µM in data set [10] is > 95%.
For `CC(O)CN1CCN(CCSC(c2ccc(F)cc2)c2ccc(F)cc2)CC1` (stereo unspecified), the half-inhibitory concentration (IC50) at D(2) dopamine receptor [4] is > 10000 nM. In addition, the Ki on D(3) dopamine receptor is 424 nM; on D(4) dopamine receptor, 6300 nM; in [8] it was 267 nM; in data set [9], 101 nM; on D(2) dopamine receptor [1], 693 nM; in data set [11], 200 nM. Also, the half-life at 10 µM in data set [6] is 1 h. Moreover, the remaining at 70 min, 10 µM in [15] amounted to 50%. The remaining at 1 h, 10 µM in [10] was > 95%.

(Values after ChEMBL document CHEMBL3862037 (J Med Chem, 2016).)
